Source: ChEMBL document CHEMBL1122777, “Effect of tellurium position on the myocardial uptake of radioiodinated 18-iodotellura-17-octadecenoic acid analogues” (1984)

What was measured:
[1] = Ratio of heart to lungs uptake after 240 min was determined in female Fischer rats after [125I]-labeled compound complexed with bovine serum albumin was injected intravenously; type: functional
Summary of the method: (§1)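 Female Fischer 344 rats (food and water ad libitum) given the 125I-labelled fatty acid in 6% bovine albumin with 10% final ethanol, filtered, 0.5 mL into a lateral tail vein under ether anaesthesia. Four rats per time point. Tissue activity expressed as % injected dose/g against assayed injectate standards. Mean heart/tissue ratios were calculated from mean %ID/g values.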

Rattus norvegicus [2] = experiment: Liver uptake after 5 min was determined in female Fischer rats after [125I]-labeled compound complexed with bovine serum albumin was injected intravenously; type: functional
Summary of the method: (§2)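 Female Fischer 344 rats (fed ad libitum) under ether anaesthesia received the ¹²⁵I fatty acid in a lateral tail vein. Dose was ~3.8–4.8 μCi per rat (sp act ~125–240 mCi/mmol), given in 0.5 mL 6% bovine albumin (final ethanol 10%) after filtration. Four rats per time point were used. Tissue radioactivity is % injected dose/g, mean with range, calculated against standards of the injected solution.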

[3] = Ratio of heart to blood uptake after 120 min was determined in female Fischer rats after [125I]-labeled compound complexed with bovine serum albumin was injected intravenously; type: functional; summary of the method: as §1
Rattus norvegicus [4] = experiment: Lungs uptake after 60 min was determined in female Fischer rats after [125I]-labeled compound complexed with bovine serum albumin was injected intravenously; type: functional; summary of the method: as §2
[5] = Ratio of heart to liver uptake after 5 min was determined in female Fischer rats after [125I]-labeled compound complexed with bovine serum albumin was injected intravenously; type: functional; summary of the method: as §1
[6] = Ratio of heart to liver uptake after 60 min was determined in female Fischer rats after [125I]-labeled compound complexed with bovine serum albumin was injected intravenously; type: functional; summary of the method: as §1
[7] = Ratio of heart to kidneys uptake after 120 min was determined in female Fischer rats after [125I]-labeled compound complexed with bovine serum albumin was injected intravenously; type: functional, Heart/Kidney; summary of the method: as §1
[8] = Ratio of heart to liver uptake after 240 min was determined in female Fischer rats after [125I]-labeled compound complexed with bovine serum albumin was injected intravenously; type: functional; summary of the method: as §1
Rattus norvegicus [9] = experiment: Lungs uptake after 3 days was determined in female Fischer rats after [125I]-labeled compound complexed with bovine serum albumin was injected intravenously; type: functional; summary of the method: as §2
Rattus norvegicus [10] = experiment: Liver uptake after 60 min was determined in female Fischer rats after [125I]-labeled compound complexed with bovine serum albumin was injected intravenously; type: functional; summary of the method: as §2
Rattus norvegicus [11] = experiment: Blood uptake after 60 min was determined in female Fischer rats after [125I]-labeled compound complexed with bovine serum albumin was injected intravenously; type: functional; summary of the method: as §2
Rattus norvegicus [12] = experiment: Liver uptake after 2 hr was determined in female Fischer rats after [125I]-labeled compound complexed with bovine serum albumin was injected intravenously; type: functional; summary of the method: as §2
Rattus norvegicus [13] = experiment: Blood uptake after 2 hr was determined in female Fischer rats after [125I]-labeled compound complexed with bovine serum albumin was injected intravenously; type: functional; summary of the method: as §2
Rattus norvegicus [14] = experiment: Liver uptake after 1 day was determined in female Fischer rats after [125I]-labeled compound complexed with bovine serum albumin was injected intravenously; type: functional; summary of the method: as §2
Rattus norvegicus [15] = experiment: Heart uptake after 30 min was determined in female Fischer rats after [125I]-labeled compound complexed with bovine serum albumin was injected intravenously; type: functional; summary of the method: as §2
Rattus norvegicus [16] = experiment: Liver uptake after 4 hr was determined in female Fischer rats after [125I]-labeled compound complexed with bovine serum albumin was injected intravenously; type: functional; summary of the method: as §2
Rattus norvegicus [17] = experiment: Liver uptake after 30 min was determined in female Fischer rats after [125I]-labeled compound complexed with bovine serum albumin was injected intravenously; type: functional; summary of the method: as §2
[18] = Ratio of heart to liver uptake after 30 min was determined in female Fischer rats after [125I]-labeled compound complexed with bovine serum albumin was injected intravenously; type: functional; summary of the method: as §1
[19] = Ratio of heart to liver uptake after 120 min was determined in female Fischer rats after [125I]-labeled compound complexed with bovine serum albumin was injected intravenously; type: functional; summary of the method: as §1
Rattus norvegicus [20] = experiment: Lungs uptake after 2 hr was determined in female Fischer rats after [125I]-labeled compound complexed with bovine serum albumin was injected intravenously; type: functional; summary of the method: as §2
Rattus norvegicus [21] = experiment: Thyroid uptake after 60 min was determined in female Fischer rats after [125I]-labeled compound complexed with bovine serum albumin was injected intravenously; type: functional
Summary of the method: (§3)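 Female Fischer 344 rats with free access to food and water. The 125I-labelled fatty acid (~3.8–4.8 μCi; sp act. ~125–240 mCi/mmol) was complexed with 6% bovine serum albumin (10% final ethanol), filtered, and 0.5 mL was injected via a lateral tail vein under ether anaesthesia. Four rats per time point. Values are mean % injected dose/g, calculated against injectate standards. Thyroid weight was taken as 7.5 mg/100 g body weight.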

[22] = Ratio of heart to kidneys uptake after 30 min was determined in female Fischer rats after [125I]-labeled compound complexed with bovine serum albumin was injected intravenously; type: functional, Heart/Kidney; summary of the method: as §1
Rattus norvegicus [23] = experiment: Thyroid uptake after 2 hr was determined in female Fischer rats after [125I]-labeled compound complexed with bovine serum albumin was injected intravenously; type: functional; summary of the method: as §3
[24] = Ratio of heart to lungs uptake after 30 min was determined in female Fischer rats after [125I]-labeled compound complexed with bovine serum albumin was injected intravenously; type: functional; summary of the method: as §1
Rattus norvegicus [25] = experiment: Lungs uptake after 1 day was determined in female Fischer rats after [125I]-labeled compound complexed with bovine serum albumin was injected intravenously; type: functional; summary of the method: as §2
[26] = Ratio of heart to lungs uptake after 120 min was determined in female Fischer rats after [125I]-labeled compound complexed with bovine serum albumin was injected intravenously; type: functional; summary of the method: as §1
[27] = Ratio of heart to kidneys uptake after 5 min was determined in female Fischer rats after [125I]-labeled compound complexed with bovine serum albumin was injected intravenously; type: functional, Heart/Kidney; summary of the method: as §1
Rattus norvegicus [28] = experiment: Blood uptake after 4 hr was determined in female Fischer rats after [125I]-labeled compound complexed with bovine serum albumin was injected intravenously; type: functional; summary of the method: as §2
Rattus norvegicus [29] = experiment: Thyroid uptake after 5 min was determined in female Fischer rats after [125I]-labeled compound complexed with bovine serum albumin was injected intravenously; type: functional; summary of the method: as §3
Rattus norvegicus [30] = experiment: Heart uptake after 60 min was determined in female Fischer rats after [125I]-labeled compound complexed with bovine serum albumin was injected intravenously; type: functional; summary of the method: as §2
Rattus norvegicus [31] = experiment: Thyroid uptake after 30 min was determined in female Fischer rats after [125I]-labeled compound complexed with bovine serum albumin was injected intravenously; type: functional; summary of the method: as §3
[32] = Ratio of heart to blood uptake after 240 min was determined in female Fischer rats after [125I]-labeled compound complexed with bovine serum albumin was injected intravenously; type: functional; summary of the method: as §1
Rattus norvegicus [33] = experiment: Lungs uptake after 4 hr was determined in female Fischer rats after [125I]-labeled compound complexed with bovine serum albumin was injected intravenously; type: functional; summary of the method: as §2
Rattus norvegicus [34] = experiment: Heart uptake after 1 day was determined in female Fischer rats after [125I]-labeled compound complexed with bovine serum albumin was injected intravenously; type: functional; summary of the method: as §2
[35] = Ratio of heart to blood uptake after 5 min was determined in female Fischer rats after [125I]-labeled compound complexed with bovine serum albumin was injected intravenously; type: functional; summary of the method: as §1
Rattus norvegicus [36] = experiment: Thyroid uptake after 3 days was determined in female Fischer rats after [125I]-labeled compound complexed with bovine serum albumin was injected intravenously; type: functional; summary of the method: as §3
[37] = Ratio of heart to blood uptake after 30 min was determined in female Fischer rats after [125I]-labeled compound complexed with bovine serum albumin was injected intravenously; type: functional; summary of the method: as §1
[38] = Ratio of heart to blood uptake after 60 min was determined in female Fischer rats after [125I]-labeled compound complexed with bovine serum albumin was injected intravenously; type: functional; summary of the method: as §1
[39] = Ratio of heart to lungs uptake after 5 min was determined in female Fischer rats after [125I]-labeled compound complexed with bovine serum albumin was injected intravenously; type: functional; summary of the method: as §1
Rattus norvegicus [40] = experiment: Heart uptake after 5 min was determined in female Fischer rats after [125I]-labeled compound complexed with bovine serum albumin was injected intravenously; type: functional; summary of the method: as §2
[41] = Ratio of heart to kidneys uptake after 60 min was determined in female Fischer rats after [125I]-labeled compound complexed with bovine serum albumin was injected intravenously; type: functional, Heart/Kidney; summary of the method: as §1

## O=C(O)CCCCCCCCC[Te]CCCCC/C=C/I
[1]
  Ratio: 1.5
Rattus norvegicus [2]
  Injected dose/g: 8.33%
[3]
  Ratio: 5
Rattus norvegicus [4]
  Injected dose/g: 2.07%
[5]
  Ratio: 0.37
[6]
  Ratio: 0.7
[7]
  Ratio: 2.5
[8]
  Ratio: 0.97
Rattus norvegicus [9]
  Injected dose/g: 0.32%
Rattus norvegicus [10]
  Injected dose/g: 5.15%
Rattus norvegicus [11]
  Injected dose/g: 0.67%
Rattus norvegicus [12]
  Injected dose/g: 3.47%
Rattus norvegicus [13]
  Injected dose/g: 0.81%
Rattus norvegicus [14]
  Injected dose/g: 0.52%
Rattus norvegicus [15]
  Injected dose/g: 3.05%
Rattus norvegicus [16]
  Injected dose/g: 2.52%
Rattus norvegicus [17]
  Injected dose/g: 6.49%
[18]
  Ratio: 0.47
[19]
  Ratio: 1.1
Rattus norvegicus [20]
  Injected dose/g: 2.02%
Rattus norvegicus [21]
  Injected dose/g: 37%
[22]
  Ratio: 1.5
Rattus norvegicus [23]
  Injected dose/g: 45%
[24]
  Ratio: 1.6
Rattus norvegicus [25]
  Injected dose/g: 0.76%
[26]
  Ratio: 1.9
[27]
  Ratio: 1.4
Rattus norvegicus [28]
  Injected dose/g: 1.03%
Rattus norvegicus [29]
  Injected dose/g: 29%
Rattus norvegicus [30]
  Injected dose/g: 3.63%
Rattus norvegicus [31]
  Injected dose/g: 29%
[32]
  Ratio: 2
Rattus norvegicus [33]
  Injected dose/g: 1.59%
Rattus norvegicus [34]
  Injected dose/g: 0.69%
[35]
  Ratio: 7
Rattus norvegicus [36]
  Injected dose/g: 227%
[37]
  Ratio: 5
[38]
  Ratio: 5
[39]
  Ratio: 1.2
Rattus norvegicus [40]
  Injected dose/g: 3.09%
[41]
  Ratio: 1

## O=C(O)CCCCCCC[Te]CCCCCCC/C=C/I
[1]
  Ratio: 2.9
Rattus norvegicus [2]
  Injected dose/g: 6.41%
[3]
  Ratio: 9
Rattus norvegicus [4]
  Injected dose/g: 1.57%
[5]
  Ratio: 0.75
[6]
  Ratio: 1.06
[7]
  Ratio: 3.1
[8]
  Ratio: 0.93
Rattus norvegicus [9]
  Injected dose/g: 0.34%
Rattus norvegicus [10]
  Injected dose/g: 4.87%
Rattus norvegicus [11]
  Injected dose/g: 0.36%
Rattus norvegicus [12]
  Injected dose/g: 4.66%
Rattus norvegicus [13]
  Injected dose/g: 0.44%
Rattus norvegicus [14]
  Injected dose/g: 1.64%
Rattus norvegicus [15]
  Injected dose/g: 3.76%
Rattus norvegicus [16]
  Injected dose/g: 3.76%
Rattus norvegicus [17]
  Injected dose/g: 5.69%
[18]
  Ratio: 0.66
[19]
  Ratio: 0.84
Rattus norvegicus [20]
  Injected dose/g: 1.43%
Rattus norvegicus [21]
  Injected dose/g: 24.8%
[22]
  Ratio: 3.7
Rattus norvegicus [23]
  Injected dose/g: 38.5%
[24]
  Ratio: 2.5
Rattus norvegicus [25]
  Injected dose/g: 0.55%
[26]
  Ratio: 2.7
[27]
  Ratio: 3.1
Rattus norvegicus [28]
  Injected dose/g: 0.53%
Rattus norvegicus [29]
  Injected dose/g: 9.21%
Rattus norvegicus [30]
  Injected dose/g: 5.17%
Rattus norvegicus [31]
  Injected dose/g: 15%
[32]
  Ratio: 4
Rattus norvegicus [33]
  Injected dose/g: 1.21%
Rattus norvegicus [34]
  Injected dose/g: 0.86%
[35]
  Ratio: 21
Rattus norvegicus [36]
  Injected dose/g: 267%
[37]
  Ratio: 8
[38]
  Ratio: 14
[39]
  Ratio: 2.9
Rattus norvegicus [40]
  Injected dose/g: 4.83%
[41]
  Ratio: 3.4
